Reference: article PMC6289288 (Journal of hazardous materials, 2018)
Read-outs that look alike come from different tables or passages of the source.

How the values were obtained:
[1] = laboratory settings; cited from earlier work
[2] = tested on: Aliivibrio fischeri; assay: Microtox acute toxicity assay; type: cell-based; conditions: n=3, mean ± SD
Method in brief: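 Aliivibrio fischeri bioluminescence assay, run in triplicate. A 2 mM stock was osmotically adjusted and then 1:1 serially diluted in Microtox diluent to 9 concentrations (3.5–889 μM). Diluent alone served as the toxicant-free control. Light output was read before mixing with bacteria and again at 5, 15 and 30 min. EC50 is the concentration halving bioluminescence relative to the control at each time point.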

[3] = tested on: H1299, a human lung cell line; assay: xCELLigence Real-Time Cell Analysis; type: cell-based; conditions: read-out: xCELLigence IC50 72 h; H1299, 72 h, n=3, mean ± SD
[4] = tested on: H1299, a human lung cell line; assay: MTS cytotoxicity assay; type: cell-based; conditions: read-out: MTS IC50 72 h; H1299, 72 h, mean ± SD, n = 2–7
[5] = Measured at pH 8; ref Palos Pacheco et al. [25]; cited from earlier work
[6] = tested on: Zebrafish (Danio rerio) embryos; assay: Zebrafish embryo developmental toxicity assay; type: in vivo; conditions: for Zebrafish mortality: 120 hpf
Method in brief: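 Embryos with intact chorions were exposed from 6 to 120 hpf in embryo medium to 0.064–640 μM test compound. All wells contained 0.64% DMSO, and there were 32 embryos per concentration and control. Plates were kept at 28 °C in the dark. At 24 hpf, mortality, developmental delay, spontaneous movement and notochord were scored. At 120 hpf, mortality, edemas, morphological abnormalities, circulation, swim bladder and touch response were scored.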

[7] = read-out: Microtox EC50 5 min, 5 min exposure
[8] = read-out: Microtox EC50 15 min, 15 min exposure
[9] = read-out: Microtox EC50 30 min, 30 min exposure

| Structure (SMILES) | Biodegradability [1] | EC50 [2, 7] [µM] | EC50 [2, 8] [µM] | EC50 [2, 9] [µM] | IC50 [3] [µM] | IC50 [4] [µM] | Area [5] [Å^2 molecule^−1] | CMC [5] [µM] | Minimum Surface Tension [5] [mN m^−1] | Zebrafish mortality ([6]; 6.4 μM, n = 32) [%] | Zebrafish mortality ([6]; 640 μM, n = 32, exposure from 6 to 120 hpf) | Developmental effects (22 developmental endpoints) ([6]; 0.064–640 μM, 24 and 120 hpf) |
| --- | --- | --- | --- | --- | --- | --- | --- | --- | --- | --- | --- | --- |
| CCCCC(CC)COC(=O)CC(C(=O)OCC(CC)CCCC)S(=O)(=O)O (stereo not shown) [bis-(2-ethylhexyl) sulfosuccinate (DOSS), bis-(2-ethylhexyl) sulfosuccinate] | biodegradable |  |  |  |  |  |  |  |  |  |  |  |
| CCCCCCCC(CC(=O)O)OC(=O)CC(CCCCCCC)O[C@@H]1O[C@@H](C)[C@H](O)[C@@H](O)[C@H]1O (stereo partly drawn) [Rha-C10-C10 (S,R), rhamnosyl-β-hydroxydecanoyl-β-hydroxydecanoate] |  | 61.9 ± 4.7 | 39.6 ± 2.9 | 36.6 ± 2.9 | 111 ± 6.2 | 103 ± 31.9 | 105 ± 4 | 180 ± 24 | 28.5 ± 0.2 |  |  |  |
| CCCCCCCC(CC(=O)O)OC(=O)CC(CCCCCCC)O[C@@H]1O[C@@H](C)[C@H](O)[C@@H](O)[C@H]1O (stereo partly drawn) [Rha-C10-C10 (S,S), rhamnosyl-β-hydroxydecanoyl-β-hydroxydecanoate] |  | 64.3 ± 8.5 | 42.6 ± 4.4 | 38.8 ± 3.7 | 108 ± 5.3 | 125 ± 18.6 | 94 ± 8 | 201 ± 51 | 29.5 ± 0.2 | 19 |  |  |
| CCCCCCCC(CC(=O)O)OC(=O)CC(CCCCCCC)O[C@@H]1O[C@@H](C)[C@H](O)[C@@H](O)[C@H]1O (stereo partly drawn) [Rha-C10-C10 (R,R), rhamnosyl-β-hydroxydecanoyl-β-hydroxydecanoate] |  | 78.7 ± 4 | 53.8 ± 3.3 | 47.3 ± 1.2 | 122 ± 9.1 | 129.7 ± 1.1 | 119 ± 10 | 270 ± 77 | 28.1 ± 0.2 |  | not associated with mortality | no developmental effects |
